Assay results: ChEMBL document CHEMBL4330096, “Discovery of potent and selective 5-azaindazole inhibitors of leucine-rich repeat kinase 2 (LRRK2) - Part 1” (Bioorg Med Chem Lett, 2019)

Columns and labels:
[1] = target: Serine/threonine-protein kinase pim-1 (Homo sapiens) (UniProt P11309); test: Inhibition of PIM1 (unknown origin) at 1 uM relative to control
Summary of the method: (§1)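 Single-concentration screen of each compound against a 59-protein-kinase panel, run at 10 µM or 1 µM. Activity relative to control is shown as a heat map across the panel.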

[2] = target: Insulin receptor-related protein (Homo sapiens) (UniProt P14616); test: Inhibition of IRR (unknown origin) at 1 uM relative to control
Chain of Insulin receptor-related protein (Homo sapiens) (P14616 27-742 limits assumed): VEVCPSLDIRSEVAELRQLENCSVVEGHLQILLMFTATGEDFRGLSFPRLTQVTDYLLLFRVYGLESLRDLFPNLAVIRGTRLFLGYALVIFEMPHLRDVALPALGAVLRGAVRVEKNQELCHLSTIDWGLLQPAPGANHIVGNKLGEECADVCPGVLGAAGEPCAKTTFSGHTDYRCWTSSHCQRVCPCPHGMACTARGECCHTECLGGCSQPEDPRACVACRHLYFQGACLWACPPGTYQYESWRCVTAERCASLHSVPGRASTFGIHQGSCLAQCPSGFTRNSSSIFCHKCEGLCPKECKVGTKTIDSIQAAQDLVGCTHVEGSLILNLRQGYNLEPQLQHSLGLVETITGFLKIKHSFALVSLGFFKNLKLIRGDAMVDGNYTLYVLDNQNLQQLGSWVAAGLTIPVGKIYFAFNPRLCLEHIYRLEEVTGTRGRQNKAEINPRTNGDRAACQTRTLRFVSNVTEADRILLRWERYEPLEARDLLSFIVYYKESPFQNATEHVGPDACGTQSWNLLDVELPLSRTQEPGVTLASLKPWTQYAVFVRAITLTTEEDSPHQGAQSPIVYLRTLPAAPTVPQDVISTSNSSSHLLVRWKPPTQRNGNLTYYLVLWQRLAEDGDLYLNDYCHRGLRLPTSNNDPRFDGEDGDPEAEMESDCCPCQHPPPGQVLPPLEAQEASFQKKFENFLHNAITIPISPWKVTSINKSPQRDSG
Chain of Insulin receptor-related protein (Homo sapiens) (P14616 747-1297 limits assumed): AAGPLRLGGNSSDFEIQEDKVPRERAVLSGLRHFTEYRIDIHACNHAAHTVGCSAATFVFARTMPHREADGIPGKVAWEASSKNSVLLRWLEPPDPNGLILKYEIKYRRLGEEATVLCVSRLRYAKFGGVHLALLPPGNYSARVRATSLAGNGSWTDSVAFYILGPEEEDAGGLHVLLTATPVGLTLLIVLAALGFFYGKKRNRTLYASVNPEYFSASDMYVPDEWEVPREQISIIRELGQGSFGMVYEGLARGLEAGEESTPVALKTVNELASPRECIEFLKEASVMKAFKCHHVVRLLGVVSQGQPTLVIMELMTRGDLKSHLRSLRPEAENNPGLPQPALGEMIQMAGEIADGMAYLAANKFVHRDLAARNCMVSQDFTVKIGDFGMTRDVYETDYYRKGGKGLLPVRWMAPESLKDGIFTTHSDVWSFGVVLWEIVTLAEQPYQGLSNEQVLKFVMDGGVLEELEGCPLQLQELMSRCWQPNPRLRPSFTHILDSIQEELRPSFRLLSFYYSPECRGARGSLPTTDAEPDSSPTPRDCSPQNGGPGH
Summary of the method: (§2)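 Single-point screen of each compound against a panel of 59 protein kinases, at 1 or 10 μM. The panel data are also summarised as a rescaled geometric mean selectivity score.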

[3] = target: T1, Serine/threonine-protein kinase BRSK2 (Homo sapiens) (UniProt Q8IWQ3); test: Inhibition of BRSK2 (unknown origin) at 1 uM relative to control; summary of the method: as §2
T1 sequence (whole entry): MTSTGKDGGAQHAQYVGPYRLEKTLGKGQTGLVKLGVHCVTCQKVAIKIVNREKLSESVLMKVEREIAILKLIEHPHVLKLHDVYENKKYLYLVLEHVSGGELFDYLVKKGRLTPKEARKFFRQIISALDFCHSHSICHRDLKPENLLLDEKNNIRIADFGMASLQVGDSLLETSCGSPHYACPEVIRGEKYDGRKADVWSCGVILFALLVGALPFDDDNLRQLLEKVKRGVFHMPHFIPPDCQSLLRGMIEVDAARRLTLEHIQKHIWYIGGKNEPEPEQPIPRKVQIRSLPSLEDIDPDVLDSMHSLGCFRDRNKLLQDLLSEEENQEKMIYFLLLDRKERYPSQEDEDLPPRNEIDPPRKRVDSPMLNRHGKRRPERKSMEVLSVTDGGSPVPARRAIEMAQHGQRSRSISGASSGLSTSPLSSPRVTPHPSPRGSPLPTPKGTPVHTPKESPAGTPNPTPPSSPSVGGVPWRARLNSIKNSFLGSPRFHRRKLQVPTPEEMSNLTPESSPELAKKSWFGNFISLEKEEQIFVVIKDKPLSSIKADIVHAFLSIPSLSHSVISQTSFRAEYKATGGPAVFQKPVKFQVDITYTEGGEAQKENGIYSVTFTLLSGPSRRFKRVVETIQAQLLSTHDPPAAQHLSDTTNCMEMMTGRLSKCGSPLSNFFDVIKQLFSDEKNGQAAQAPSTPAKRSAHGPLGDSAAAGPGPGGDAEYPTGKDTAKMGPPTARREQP

[4] = target: RAC-beta serine/threonine-protein kinase (Homo sapiens) (UniProt P31751); test: Inhibition of PKBb (unknown origin) at 1 uM relative to control; summary of the method: as §1
Chain of RAC-beta serine/threonine-protein kinase (Homo sapiens) (P31751 whole entry): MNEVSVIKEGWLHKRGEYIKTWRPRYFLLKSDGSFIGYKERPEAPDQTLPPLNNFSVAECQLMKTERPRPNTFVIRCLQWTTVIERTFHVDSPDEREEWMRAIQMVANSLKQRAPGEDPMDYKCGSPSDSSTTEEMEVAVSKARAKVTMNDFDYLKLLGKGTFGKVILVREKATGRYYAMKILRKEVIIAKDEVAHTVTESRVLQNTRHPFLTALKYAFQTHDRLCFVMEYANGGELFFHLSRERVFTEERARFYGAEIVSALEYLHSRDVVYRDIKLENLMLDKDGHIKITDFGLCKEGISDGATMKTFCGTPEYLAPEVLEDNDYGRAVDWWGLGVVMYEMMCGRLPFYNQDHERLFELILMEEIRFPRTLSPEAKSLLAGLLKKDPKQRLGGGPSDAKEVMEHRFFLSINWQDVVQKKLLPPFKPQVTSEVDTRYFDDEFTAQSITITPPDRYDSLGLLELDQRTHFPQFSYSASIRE

[5] = target: Insulin-like growth factor 1 receptor (Homo sapiens) (UniProt P08069); test: Inhibition of IGF1R (unknown origin) at 1 uM relative to control; summary of the method: as §2
Chain of Insulin-like growth factor 1 receptor (Homo sapiens) (P08069 31-736 limits assumed): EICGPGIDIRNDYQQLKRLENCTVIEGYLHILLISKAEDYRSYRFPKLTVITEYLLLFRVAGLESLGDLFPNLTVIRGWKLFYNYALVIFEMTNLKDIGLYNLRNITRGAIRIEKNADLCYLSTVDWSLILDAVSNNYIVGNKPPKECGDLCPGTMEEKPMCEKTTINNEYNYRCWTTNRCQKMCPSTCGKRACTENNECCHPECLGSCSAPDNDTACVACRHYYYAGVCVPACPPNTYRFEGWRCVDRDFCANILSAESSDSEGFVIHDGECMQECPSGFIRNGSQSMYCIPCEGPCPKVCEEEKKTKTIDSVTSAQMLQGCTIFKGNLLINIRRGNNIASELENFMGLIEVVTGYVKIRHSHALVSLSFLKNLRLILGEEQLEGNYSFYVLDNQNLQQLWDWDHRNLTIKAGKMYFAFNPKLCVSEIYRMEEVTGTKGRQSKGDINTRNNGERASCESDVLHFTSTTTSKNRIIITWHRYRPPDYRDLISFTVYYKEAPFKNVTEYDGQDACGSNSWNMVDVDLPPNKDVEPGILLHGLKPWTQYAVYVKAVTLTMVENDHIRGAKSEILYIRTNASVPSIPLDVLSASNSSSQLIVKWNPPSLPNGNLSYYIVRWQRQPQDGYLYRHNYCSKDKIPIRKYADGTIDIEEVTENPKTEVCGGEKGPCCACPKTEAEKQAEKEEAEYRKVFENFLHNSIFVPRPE
Chain of Insulin-like growth factor 1 receptor (Homo sapiens) (P08069 741-1367 limits assumed): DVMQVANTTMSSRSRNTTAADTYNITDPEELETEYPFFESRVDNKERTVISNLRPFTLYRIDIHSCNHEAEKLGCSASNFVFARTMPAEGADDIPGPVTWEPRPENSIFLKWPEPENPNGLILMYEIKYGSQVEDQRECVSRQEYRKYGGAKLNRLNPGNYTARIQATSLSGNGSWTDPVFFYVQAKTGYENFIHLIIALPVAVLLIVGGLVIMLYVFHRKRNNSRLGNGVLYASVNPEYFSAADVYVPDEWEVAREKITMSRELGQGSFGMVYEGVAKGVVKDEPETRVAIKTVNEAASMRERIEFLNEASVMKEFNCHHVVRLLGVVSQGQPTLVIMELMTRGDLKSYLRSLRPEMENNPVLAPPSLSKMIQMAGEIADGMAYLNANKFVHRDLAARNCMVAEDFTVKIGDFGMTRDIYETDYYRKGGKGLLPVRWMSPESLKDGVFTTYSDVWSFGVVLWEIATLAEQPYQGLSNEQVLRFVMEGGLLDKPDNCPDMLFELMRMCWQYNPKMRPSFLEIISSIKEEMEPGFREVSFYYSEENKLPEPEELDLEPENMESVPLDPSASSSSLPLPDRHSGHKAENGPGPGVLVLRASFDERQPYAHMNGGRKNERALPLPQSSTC

[6] = target: T2, MAP kinase-activated protein kinase 5 (Homo sapiens) (UniProt Q8IW41); test: Inhibition of PRAK (unknown origin) at 1 uM relative to control; summary of the method: as §1
T2 sequence (whole entry): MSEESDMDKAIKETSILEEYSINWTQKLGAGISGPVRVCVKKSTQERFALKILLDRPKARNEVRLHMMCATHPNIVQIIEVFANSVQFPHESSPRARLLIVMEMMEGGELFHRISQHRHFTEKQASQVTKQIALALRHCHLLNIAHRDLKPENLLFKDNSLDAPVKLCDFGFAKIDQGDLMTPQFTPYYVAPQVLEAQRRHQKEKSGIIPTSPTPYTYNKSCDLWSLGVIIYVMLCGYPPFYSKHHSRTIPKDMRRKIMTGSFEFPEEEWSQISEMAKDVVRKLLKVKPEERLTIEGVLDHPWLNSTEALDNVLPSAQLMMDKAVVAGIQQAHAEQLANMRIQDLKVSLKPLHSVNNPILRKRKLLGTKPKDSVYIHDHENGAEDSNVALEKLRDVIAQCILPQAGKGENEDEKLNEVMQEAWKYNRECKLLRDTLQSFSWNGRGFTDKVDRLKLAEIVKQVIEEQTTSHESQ

[7] = target: T3, Inhibitor of nuclear factor kappa-B kinase subunit beta (Homo sapiens) (UniProt O14920); test: Inhibition of IKKb (unknown origin) at 1 uM relative to control; summary of the method: as §2
T3 sequence (whole entry): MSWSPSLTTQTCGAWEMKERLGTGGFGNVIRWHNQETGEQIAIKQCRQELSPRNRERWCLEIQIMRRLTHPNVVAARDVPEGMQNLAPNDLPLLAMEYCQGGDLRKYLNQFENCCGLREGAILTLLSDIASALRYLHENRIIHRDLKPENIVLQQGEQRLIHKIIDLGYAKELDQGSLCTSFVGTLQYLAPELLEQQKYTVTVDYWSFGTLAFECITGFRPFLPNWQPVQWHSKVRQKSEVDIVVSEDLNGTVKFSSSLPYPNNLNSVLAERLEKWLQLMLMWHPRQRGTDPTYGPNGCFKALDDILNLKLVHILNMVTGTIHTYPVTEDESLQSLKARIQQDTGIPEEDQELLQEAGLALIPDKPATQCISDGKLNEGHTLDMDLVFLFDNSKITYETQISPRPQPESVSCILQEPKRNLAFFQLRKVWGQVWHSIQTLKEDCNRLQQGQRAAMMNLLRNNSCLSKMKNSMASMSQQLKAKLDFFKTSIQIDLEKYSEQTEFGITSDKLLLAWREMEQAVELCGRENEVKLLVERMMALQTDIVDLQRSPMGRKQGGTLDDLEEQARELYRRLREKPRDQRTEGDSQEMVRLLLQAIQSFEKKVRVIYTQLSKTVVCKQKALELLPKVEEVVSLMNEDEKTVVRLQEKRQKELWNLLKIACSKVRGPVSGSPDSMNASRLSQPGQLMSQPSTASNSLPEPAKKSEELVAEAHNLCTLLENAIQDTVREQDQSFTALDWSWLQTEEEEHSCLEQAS

[8] = target: Aurora kinase B (Homo sapiens) (UniProt Q96GD4); test: Inhibition of Aurora B (unknown origin) at 1 uM relative to control; summary of the method: as §2
Chain of Aurora kinase B (Homo sapiens) (Q96GD4 whole entry): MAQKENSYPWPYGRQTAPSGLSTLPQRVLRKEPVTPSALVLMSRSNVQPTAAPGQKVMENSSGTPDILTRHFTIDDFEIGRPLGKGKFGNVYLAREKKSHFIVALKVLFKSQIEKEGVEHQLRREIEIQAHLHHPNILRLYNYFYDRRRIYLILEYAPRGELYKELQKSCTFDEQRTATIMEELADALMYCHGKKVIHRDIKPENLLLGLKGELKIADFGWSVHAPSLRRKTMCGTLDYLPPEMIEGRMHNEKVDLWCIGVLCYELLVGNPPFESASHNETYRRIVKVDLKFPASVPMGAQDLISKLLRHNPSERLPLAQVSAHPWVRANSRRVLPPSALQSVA

Homo sapiens = species: Homo sapiens; test: Inhibition of VEGFR (unknown origin) at 1 uM relative to control
Summary of the method: (§3)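 Single-concentration screen across a panel of 59 protein kinases, with each compound tested at one fixed concentration. The read-out is residual kinase activity relative to control. Panel results are also condensed into a rescaled geometric mean (RGM) selectivity score.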

[9] = target: SRSF protein kinase 1 (Homo sapiens) (UniProt Q96SB4); test: Inhibition of SRPK1 (unknown origin) at 1 uM relative to control; summary of the method: as §3
[10] = target: Tyrosine-protein kinase CSK (Homo sapiens) (UniProt P41240); test: Inhibition of CSK (unknown origin) at 1 uM relative to control; summary of the method: as §2
Chain of Tyrosine-protein kinase CSK (Homo sapiens) (P41240 2-450 limits assumed): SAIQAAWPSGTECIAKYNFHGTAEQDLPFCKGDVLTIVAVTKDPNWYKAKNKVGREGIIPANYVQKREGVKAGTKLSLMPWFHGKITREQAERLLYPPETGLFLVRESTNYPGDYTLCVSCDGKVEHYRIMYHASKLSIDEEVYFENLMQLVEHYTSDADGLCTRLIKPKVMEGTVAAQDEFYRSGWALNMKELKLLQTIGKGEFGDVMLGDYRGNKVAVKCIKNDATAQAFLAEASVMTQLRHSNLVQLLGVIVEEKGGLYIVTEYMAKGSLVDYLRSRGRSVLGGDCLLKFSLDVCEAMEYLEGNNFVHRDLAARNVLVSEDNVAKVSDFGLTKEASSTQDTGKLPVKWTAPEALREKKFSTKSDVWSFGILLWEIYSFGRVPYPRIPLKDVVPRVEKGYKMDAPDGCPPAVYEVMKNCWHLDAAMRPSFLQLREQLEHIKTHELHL

[11] = target: Ribosomal protein S6 kinase beta-1 (Homo sapiens) (UniProt P23443); test: Inhibition of S6K1 (unknown origin) at 1 uM relative to control; summary of the method: as §3
[12] = target: RAC-alpha serine/threonine-protein kinase (Homo sapiens) (UniProt P31749); test: Inhibition of PKBa (unknown origin) at 1 uM relative to control; summary of the method: as §1
Chain of RAC-alpha serine/threonine-protein kinase (Homo sapiens) (P31749 whole entry): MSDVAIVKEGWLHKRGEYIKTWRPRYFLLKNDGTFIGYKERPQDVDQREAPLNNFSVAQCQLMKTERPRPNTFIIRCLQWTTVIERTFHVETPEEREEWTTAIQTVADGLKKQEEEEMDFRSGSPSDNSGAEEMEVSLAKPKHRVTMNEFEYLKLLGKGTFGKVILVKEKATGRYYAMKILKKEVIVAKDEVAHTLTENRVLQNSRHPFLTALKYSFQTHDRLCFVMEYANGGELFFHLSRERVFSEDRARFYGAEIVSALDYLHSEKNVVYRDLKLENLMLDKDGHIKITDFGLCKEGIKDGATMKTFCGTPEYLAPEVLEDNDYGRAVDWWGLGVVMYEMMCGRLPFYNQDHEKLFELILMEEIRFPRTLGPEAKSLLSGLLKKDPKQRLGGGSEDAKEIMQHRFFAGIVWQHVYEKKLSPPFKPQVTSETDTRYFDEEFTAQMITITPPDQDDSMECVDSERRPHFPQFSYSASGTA

Chain of Serine/threonine-protein kinase pim-1 (Homo sapiens) (P11309 whole entry, looked up): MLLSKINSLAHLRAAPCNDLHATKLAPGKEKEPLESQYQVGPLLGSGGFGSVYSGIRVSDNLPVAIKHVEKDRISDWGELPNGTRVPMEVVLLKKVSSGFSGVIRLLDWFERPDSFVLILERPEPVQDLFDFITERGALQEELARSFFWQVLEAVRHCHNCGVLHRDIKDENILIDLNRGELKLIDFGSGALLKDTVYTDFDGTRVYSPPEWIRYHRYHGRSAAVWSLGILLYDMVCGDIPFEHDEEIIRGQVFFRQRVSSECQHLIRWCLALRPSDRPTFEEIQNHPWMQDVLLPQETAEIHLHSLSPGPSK

| Structure (SMILES) | inhibition [1] | inhibition [2] | inhibition [3] | inhibition [4] | inhibition [5] | inhibition [6] | inhibition [7] | inhibition [8] | inhibition (Homo sapiens) | inhibition [9] | inhibition [10] | inhibition [11] | inhibition [12] |
| --- | --- | --- | --- | --- | --- | --- | --- | --- | --- | --- | --- | --- | --- |
| CC(C)n1cc(-c2n[nH]c3ccnc(OC4CCOCC4)c23)cn1 | 77% | 45% | 19% | 27% | 40% | 19% | 3% | 38% | 59% | 0% | 0% | 16% | 0% |
| c1cc(-c2n[nH]c3ccnc(OC4CCOCC4)c23)cc(N2CCOCC2)n1 | 34% | 3% | 0% | 0% | 11% | 4% | 0% | 0% | 2% | 0% | 0% | 0% | 0% |
